How the values were obtained:
Rattus norvegicus [1] = organism: Rattus norvegicus; assay: Anti-psychotic activity from the ability to block discrete trial conditioned avoidance response (CAR) of rats.; format: functional
Method in brief: (§1)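 Discrete-trial conditioned avoidance in male CD rats kept at about 400–450 g body weight. Dosing was ip or po, 30 min before testing, with at least five rats per dose (20 or 40 mg/kg, or a dose range). Computer recorded intertrial, avoidance and escape responses and no-response trials. Avoidance-block trials were taken as % of total trials, with control avoidance set at 100%. AB50 came from a least-squares dose-effect regression line.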

[2] = molecular target: T1, 5-hydroxytryptamine receptor 1A (Rattus norvegicus) (UniProt P19327); assay: In vitro ability to inhibit [3H]-8-OH-DPAT binding to 5-hydroxytryptamine 1A receptor of rat hippocampus at 1 uM; format: tissue-based
T1 sequence (whole entry): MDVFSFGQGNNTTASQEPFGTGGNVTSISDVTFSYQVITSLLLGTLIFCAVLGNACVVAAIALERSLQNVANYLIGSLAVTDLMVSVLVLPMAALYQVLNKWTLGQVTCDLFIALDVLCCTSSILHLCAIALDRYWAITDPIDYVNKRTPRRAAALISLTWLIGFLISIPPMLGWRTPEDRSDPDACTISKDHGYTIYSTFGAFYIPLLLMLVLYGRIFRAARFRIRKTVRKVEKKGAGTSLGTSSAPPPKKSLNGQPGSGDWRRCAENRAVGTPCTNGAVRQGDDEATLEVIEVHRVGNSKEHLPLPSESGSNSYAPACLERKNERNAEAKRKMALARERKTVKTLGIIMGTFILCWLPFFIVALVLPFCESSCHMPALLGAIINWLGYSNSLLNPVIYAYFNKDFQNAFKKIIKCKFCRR

[3] = molecular target: D(2) dopamine receptor (Rattus norvegicus) (UniProt P61169); assay: Inhibition of [3H]spiperone binding to Dopamine receptor D2 of rat limbic structures; format: tissue-based; parameters: concentration or dose not given beside the values; details: Limbic system, concentration not given here
[4] = molecular target: D(2) dopamine receptor (Rattus norvegicus) (UniProt P61169); assay: Inhibition of [3H]-spiperone binding to dopamine receptor D2 of rat limbic structures at 1 uM.; details: Limbic system
[5] = molecular target: T1, 5-hydroxytryptamine receptor 1A (Rattus norvegicus); assay: In vitro ability to inhibit [3H]8-OH-DPAT binding to 5-hydroxytryptamine 1A receptor of rat hippocampus at 1 uM; format: tissue-based
Rattus norvegicus [6] = organism: Rattus norvegicus; assay: Anti psychotic activity was evaluated from the ability to block discrete trial conditioned avoidance response (CAR) of rats and the value ranges from 26 - 143; format: functional; method in brief: as §1
Rattus norvegicus [7] = assay: Mean total score of In vivo ability (10.0 mg/kg) was to antagonize serotonin syndrome; format: functional
Rattus norvegicus [8] = assay: Compound was tested for antagonism of apomorphine-induced stereotyped behavior, after intraperitoneal dosing.; format: functional; details: ip
Method in brief: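 High-dose apomorphine-induced stereotyped behavior procedure. Test agents were given ip at doses up to 60 mg/kg.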

[9] = molecular target: T2, 5-hydroxytryptamine receptor 1A (Rattus norvegicus, UniProt P19327); assay: The inhibition activity of 5-HT1A at 1 uM
T2 sequence (P19327 whole entry): T1 sequence (whole entry)

Rattus norvegicus [10] = assay: Compound was tested for antagonism of apomorphine-induced climbing behavior, after intraperitoneal dosing and the value ranges from 0.97 - 11.7; format: functional; details: ip
[11] = molecular target: T2, 5-hydroxytryptamine receptor 1A; assay: In vitro ability to inhibit [3H]8-OH-DPAT binding to 5-HT1A receptor of rat hippocampus and the value ranges from 9 - 12; format: tissue-based
Rattus norvegicus [12] = assay: Mean total score of in vivo ability (8.0 mg/kg) was to elicit serotonin syndrome; format: functional
[13] = molecular target: T3, GABA-A receptor; anion channel (Rattus norvegicus) (UniProt O09028+P15431+P18506+P18508+P19969+P20236+P23574+P23576+P28471+P28473+P30191+P62813+P63079+P63138+Q91ZM7+Q9ES14); assay: (§2) Percent inhibition of GABA-A benzodiazepine receptor at 1 uM; format: protein-complex assay
Method in brief: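 Male Sprague-Dawley rat brain (cerebellum and pons-medulla removed) was homogenized in 0.32 M sucrose to give a 30000g pellet, resuspended in Tris-HCl pH 7.5. Membranes were incubated with 1.5×10^-9 M [³H]diazepam (2.0 mL final) for 30 min at 4 °C, GF/C filtered, washed ice-cold and scintillation counted. Nonspecific binding was taken with 3×10^-6 M cold diazepam. Drug was tested at 1 μM.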

[14] = Partition coefficient (logP); format: physicochemical; details: octanol/water
[15] = molecular target: T4, Adrenergic receptor alpha-1 (Rattus norvegicus) (UniProt P15823+P23944+P43140); assay: The percent inhibition of Alpha-1 adrenergic receptor at 1 uM; format: protein assay
D(2) dopamine receptor = D(2) dopamine receptor (Rattus norvegicus, UniProt P61169); assay: In vitro ability to inhibit [3H]spiperone binding to Dopamine receptor D2 of rat limbic structures and the value ranges from 116 - 159.; format: tissue-based, Limbic system
Rattus norvegicus [16] = assay: In vivo ability (10.0 mg/kg) was to elicit serotonin syndrome in rat; format: functional
Method in brief: (§3)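 Rat in vivo test adapted from published serotonin syndrome methods. Agents given ip; 5-MeO-DMT at 3.0 mg/kg ip was used to elicit the syndrome. Behaviour rated and reported as mean total score (±SEM).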

Rattus norvegicus [17] = assay: In vivo ability (10.0 mg/kg) was to antagonize serotonin syndrome in rat; format: functional; method in brief: as §3
Rattus norvegicus [18] = organism: Rattus norvegicus; assay: Antipsychotic activity was evaluated from the ability to block discrete trial conditioned avoidance response (CAR) of rats; format: functional
Method in brief: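 Male CD rats (about 400–450 g) trained in discrete-trial avoidance. Compound given ip or po 30 min before testing, at 20 or 40 mg/kg or over a dose range, with at least five rats per dose. Intertrial, avoidance, escape and no-response trials were recorded. Avoidance block is the percentage of trials without avoidance. AB50 comes from a least-squares dose–effect regression line.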

[19] = molecular target: T4, Adrenergic receptor alpha-1 (Rattus norvegicus); assay: Percent inhibition of Alpha-1 adrenergic receptor by 1 uM of compound; format: protein assay
[20] = molecular target: Adrenergic receptor beta (Rattus norvegicus) (UniProt P18090+P10608+P26255); assay: Percent inhibition of Beta adrenergic receptor by 1 uM of compound; format: protein assay
[21] = molecular target: T3, GABA-A receptor; anion channel (Rattus norvegicus); assay: as §2; format: protein-complex assay; remark: listed apart in the source
Method in brief: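 Incubated with 1.5×10^-9 M [³H]diazepam for 30 min at 4 °C, then filtered on GF/C and counted by scintillation. Nonspecific binding defined with 3×10^-6 M unlabelled diazepam.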

[22] = molecular target: D(2) dopamine receptor (Rattus norvegicus) (UniProt P61169); assay: In vitro ability to inhibit [3H]spiperone binding to Dopamine receptor D2 of rat limbic structures at 10 uM; format: tissue-based; details: Limbic system
[23] = molecular target: T2, 5-hydroxytryptamine receptor 1A; assay: In vitro ability to inhibit [3H]8-OH-DPAT binding to 5-hydroxytryptamine 1A receptor of rat hippocampus and the value ranges from 12 to 17.; format: tissue-based
Rattus norvegicus [24] = assay: Compound was tested for antagonism of apomorphine-induced climbing behavior, after intraperitoneal dosing.; format: functional; details: ip
[25] = molecular target: T2, 5-hydroxytryptamine receptor 1A; assay: In vitro ability to inhibit [3H]-8-OH-DPAT binding to 5-hydroxytryptamine 1A receptor of rat hippocampus. and the value ranges from 16 - 27; format: tissue-based
[26] = molecular target: T1, 5-hydroxytryptamine receptor 1A (Rattus norvegicus); assay: In vitro ability to inhibit [3H]-8-OH-DPAT binding to 5-hydroxytryptamine 1A receptor of rat hippocampus.; format: tissue-based; details: concentration not given here
[27] = molecular target: D(2) dopamine receptor (Rattus norvegicus) (UniProt P61169); assay: Compound was tested in vitro at for the ability to inhibit [3H]spiperone binding to Dopamine receptor D2 of rat limbic structures at 3 uM; format: tissue-based; details: Limbic system

Sequence of D(2) dopamine receptor (Rattus norvegicus) (P61169 whole entry): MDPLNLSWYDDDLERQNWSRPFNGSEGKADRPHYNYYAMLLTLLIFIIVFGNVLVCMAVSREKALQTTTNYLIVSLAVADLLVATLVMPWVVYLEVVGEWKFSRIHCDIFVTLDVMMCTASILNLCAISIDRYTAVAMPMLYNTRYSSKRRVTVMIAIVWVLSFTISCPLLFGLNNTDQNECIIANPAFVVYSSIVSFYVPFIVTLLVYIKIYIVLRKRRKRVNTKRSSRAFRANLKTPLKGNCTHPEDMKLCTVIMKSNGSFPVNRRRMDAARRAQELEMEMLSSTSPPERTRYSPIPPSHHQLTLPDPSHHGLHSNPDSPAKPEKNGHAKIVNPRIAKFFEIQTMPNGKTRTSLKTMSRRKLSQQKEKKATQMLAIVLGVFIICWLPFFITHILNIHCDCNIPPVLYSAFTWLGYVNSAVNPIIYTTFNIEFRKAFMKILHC
Sequence of D(2) dopamine receptor (P61169 whole entry): as above

| inhibition [3] [%] | SMILES | AB50 (Rattus norvegicus [1]) [mg/kg] | also measured |
| --- | --- | --- | --- |
| 4 | CC1CC(=O)N(CCCCN2CCN(c3cncc(Cl)n3)CC2)S(=O)(=O)N1.Cl.Cl.Cl (stereo not given) | 32 | inhibition [2]: 61% |
| 1 | Cl.Cl.Cl.O=C1C2C3C=CC(C3)C2S(=O)(=O)N1CCCCN1CCN(c2cncc(Cl)n2)CC1 (stereo not given) | 40 |  |
| 21 | CC1=C(C)CC2C(C1)C(=O)N(CCCCN1CCN(c3ncccn3)CC1)S2(=O)=O.Cl.Cl (stereo not given) | 40 |  |
| 1 | Cl.O=C1C2C3C=CC(C3)C2S(=O)(=O)N1CCCCc1ccncc1 (stereo not given) | 40 |  |
| 0 | Cl.O=C1c2ccccc2S(=O)(=O)N1CCCCN1CCn2cccc2C1 | >40 |  |
| 10 | Cl.O=C1[C@@H]2C3CCC(O3)[C@@H]2S(=O)(=O)N1CCCCN1CCN(c2cncc(Cl)n2)CC1 (stereo not given in full) | 40 | inhibition [2]: 54% |
| 0 | Cl.O=C1C2C3C=CC(CC3)C2S(=O)(=O)N1CCCCc1ccncc1 (stereo not given) | >40 | inhibition [5]: 35% |
| 3 | Cl.Cl.Cl.O=C1C2C3C=CC(C3)C2S(=O)(=O)N1CCCCN1CCN(c2ccc(Cl)nn2)CC1 (stereo not given) | >40 |  |
| 70 | Cl.O=C1C2C3CCC(C4CC43)C2S(=O)(=O)N1CCCCN1CCN(c2ncccn2)CC1 (stereo not given) | 40 | Ki [25]: 21 nM |
| 6 | Cl.O=C1c2ccccc2S(=O)(=O)N1CCCCN1CCN(c2cncc(Cl)n2)CC1 | 40 |  |

Continued, compound first:

| SMILES | inhibition [3] [%] | AB50 (Rattus norvegicus [1]) [mg/kg] | also measured |
| --- | --- | --- | --- |
| Cl.O=C1[C@H]2C3CCC(O3)[C@H]2S(=O)(=O)N1CCCCc1ccncc1 (stereo not given in full) |  | 40 | inhibition [4]: 3%; inhibition [5]: 0% |
| Cl.Cl.O=C1C2C3C=CC(C4C=CC43)C2S(=O)(=O)N1CCCCN1CCN(c2ncccn2)CC1 (stereo not given) |  |  | AB50 (Rattus norvegicus [6]): 39 mg/kg; Mean (Rattus norvegicus [7]): 5.1; ED50 (Rattus norvegicus [8]): 32.2 mg/kg; Ki [9]: 10 nM; ED50 (Rattus norvegicus [10]): 3.38 mg/kg; Ki [11]: 10 nM; Mean (Rattus norvegicus [12]): 3.9; inhibition [13]: 0%; logP [14]: 1.92; inhibition [15]: 54%; Ki (D(2) dopamine receptor): 136 nM |
| Cl.O=C1C2C3CCC(CC3)C2S(=O)(=O)N1CCCCC1CCN(c2cncc(Cl)n2)CC1 (stereo not given) | 0 | >40 | inhibition [2]: 7% |
| Cl.O=C1c2cscc2S(=O)(=O)N1CCCCN1CCN(c2cncc(Cl)n2)CC1 |  | >40 |  |
| Cl.Cl.O=C1c2cscc2S(=O)(=O)N1CCCCN1CCN(c2ncccn2)CC1 |  | >20 |  |
| Cl.Cl.Cl.O=C1c2cscc2S(=O)(=O)N1CCCCN1CCN(c2ccc(Cl)nn2)CC1 |  | >40 |  |
| O=C1CC2(CCCC2)CC(=O)N1CCCCN1CCN(c2ncccn2)CC1 [BUSPIRONE] |  |  | Mean (Rattus norvegicus [16]): 2.9; Mean (Rattus norvegicus [17]): 6.1; AB50 (Rattus norvegicus [18]): 32 mg/kg; inhibition [19]: 33%; inhibition [20]: 0%; inhibition [21]: 0% |
| CC1=C(C)CC2C(C1)C(=O)N(CCCCN1CCN(c3cncc(Cl)n3)CC1)S2(=O)=O.Cl.Cl.Cl (stereo not given) |  | 40 | inhibition [22]: 66% |
| Cl.Cl.O=C1c2ccccc2S(=O)(=O)N1CCCCN1CC2CN(Cc3ccccc3)CC2C1 (stereo not given) | 8 | >40 |  |
| Cl.Cl.O=C1N(CCCCN2CCN(c3ncccn3)CC2)S(=O)(=O)NC12CCCCC2 |  | 40 |  |
| Cl.Cl.O=C1C2C3C=CC(C3)C2S(=O)(=O)N1CCCCN1CCN(c2cccc(C(F)(F)F)c2)CC1 (stereo not given) |  | 51 | Ki [23]: 15 nM |
| Cl.Cl.O=C1C2C3CCC(O3)C2S(=O)(=O)N1CCCCN1CCN(c2ncccn2)CC1 (stereo not given) |  | >40 | ED50 (Rattus norvegicus [8]): 34 mg/kg; inhibition [4]: 0%; ED50 (Rattus norvegicus [24]): 16 mg/kg |
| CC1=C(C)CC2C(C1)C(=O)N(CCCCc1ccncc1)S2(=O)=O.Cl (stereo not given) |  | >40 | inhibition [4]: 56%; inhibition [5]: 8% |
| Cl.O=C1c2ccccc2S(=O)(=O)N1CCCCN1CCN(c2nccnc2Cl)CC1 |  | 40 |  |
| Cl.O=c1c2ccccc2[s+]([O-])n1CCCCN1CCN(c2cncc(Cl)n2)CC1 (stereo not given) | 0 | 40 | inhibition [2]: 44% |
| CC1CC(=O)N(CCCCN2CCN(c3ncccn3)CC2)S(=O)(=O)N1.Cl (stereo not given) |  | 40 |  |
| Cl.Cn1nnnc1N1CCN(CCCCN2C(=O)c3ccccc3S2(=O)=O)CC1 |  | 40 | inhibition [26]: 52%; inhibition [4]: 14% |
| Cl.O=C1C2C3C=CC(CC3)C2S(=O)(=O)N1CCCCN1CCN(c2cncc(Cl)n2)CC1 (stereo not given) |  | 40 | inhibition [27]: 57% |
| Cl.Cl.O=C1C2C3C=CC(CC3)C2S(=O)(=O)N1CCCCN1CCN(c2ncccn2)CC1 (stereo not given) |  | 40 |  |
| Cl.Cl.O=C1C2C3C=CC(C4CC34)C2S(=O)(=O)N1CCCCN1CCN(c2ncccn2)CC1 (stereo not given) |  | 40 |  |
| Cl.O=C1c2cscc2S(=O)(=O)N1CCCCN1CCN(c2nccnc2Cl)CC1 |  | >40 |  |
| Cl.Cl.O=c1c2ccccc2[s+]([O-])n1CCCCN1CCN(c2ncccn2)CC1 (stereo not given) |  | 40 | inhibition [4]: 3%; inhibition [5]: 43% |
